Source: the array DNA melting data of Ke et al. (doi:10.1101/2024.01.08.574731)

Tests used:
[1] = folding enthalpy; higher = less favourable; fluorescence melt of hairpins on a sequencing array, two-state fit; settings: sodium 0.088 M
Summary of the method: (§1)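 Two-state fits, bootstrapped, provided melting temperature and folding enthalpy from Cy3 fluorescence normalised to pre-quench Cy3 and to control constructs. Library hairpins with annealed Cy3 and quencher oligos were imaged on a sequenced MiSeq flow cell in 50 mM Na-HEPES pH 8.0, 25 mM NaCl, at 2.5 °C intervals up to 60 °C. Four replicates were combined with inverse-variance weighting. A 9.35 °C upward shift was applied to fitted temperatures to match UV melts.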

[2] = melting temperature; fluorescence melt of hairpins on a sequencing array, two-state fit, raised by 9.35 °C to match UV melts; settings: sodium 0.088 M
Summary of the method: as §1

Row | Sequence | folding enthalpy [1] | Tm [2]
1 | GCGTGTCGAAAGACCCGC (((.(((....))).))) | -42 kcal/mol | 58 °C
2 | GTTAACGAAAGTTTAAC ((((((....))).))) | -17 kcal/mol | 34.6 °C
3 | GATCCCTGACGGGATC ((((((....)))))) | -38.6 kcal/mol | 58.1 °C
4 | GGACCAGGAAACCAGTCC ((((..(....)..)))) | -20.3 kcal/mol | 33.9 °C
5 | GGTCCCGAAAGGGCACC ((((((....))).))) | -16.6 kcal/mol | 53.5 °C
6 | GCATGGCGAAAGCCAAGC ((.((((....)))).)) | -17.6 kcal/mol | 61.6 °C
7 | GATCGATCACTCGATC ((((((....)))))) | -41.5 kcal/mol | 51.2 °C
8 | CTACTGAAAAGTAG (((((....))))) | -13.5 kcal/mol | 44.3 °C
9 | GGCGGCGGAAACACCGCC (((((.(....).))))) | -21.9 kcal/mol | 65.2 °C
10 | GACTCGCGAAAGCGCGTC (((.(((....))).))) | -23.6 kcal/mol | 55.9 °C
11 | GGGGTCGAAAGACCTCCC ((((((....)))..))) | -11.7 kcal/mol | 51.4 °C
12 | GATCTTCTCTAAGATC ((((((....)))))) | -35 kcal/mol | 42.8 °C
13 | GCTCCGCGAAAGCCGGGC ((.(.((....)).).)) | -16.4 kcal/mol | 50 °C
14 | GATTACGAAAGTAATC ((((((....)))))) | -40 kcal/mol | 56.4 °C
15 | GCAGAGCGAAAGCTTGC (((.(((....)))))) | -20.6 kcal/mol | 53.7 °C
16 | GATCACGATGGTGATC ((((((....)))))) | -36.1 kcal/mol | 58.8 °C
17 | GTACGTGGAAACACACAC ((..(((....)))..)) | -10.8 kcal/mol | 27.4 °C
18 | GCGAAGCGAAAGCCGCGC (((..((....))..))) | -16.8 kcal/mol | 61.6 °C
19 | GGGTTCGAAAGAATACCC ((((((....)))..))) | -24.9 kcal/mol | 40.5 °C
20 | GCCGGGCGAAAGCACAGC ((.(.((....)).).)) | -16.9 kcal/mol | 53.8 °C
21 | GATCTGCGTCCAGATC ((((((....)))))) | -30.1 kcal/mol | 48.3 °C
22 | GTTGTCGAAAGACTTAAC ((((((....)))..))) | -10 kcal/mol | 27.2 °C
23 | GGTTCCGAAAGGAGACC ((((((....))).))) | -23.8 kcal/mol | 47.6 °C

Row | Sequence | folding enthalpy [1] | Tm [2]
24 | GACCCCGAAAGGGGGGTC ((((((....)))..))) | -13.3 kcal/mol | 67.4 °C
25 | GTTTGTGGAAACACAAGC (.(((((....))))).) | -23.1 kcal/mol | 45.1 °C
26 | GATCGGAGGTCCGATC ((((((....)))))) | -31.5 kcal/mol | 57.6 °C
27 | CGTAGACGGAAACGTACG (((..(((....)))))) | -16.7 kcal/mol | 36.9 °C
28 | GCGTAGGGAAACCTGCGC (((.(((....))).))) | -37.7 kcal/mol | 58.9 °C
29 | GCTAACTCGAAAGAGAGC (((..(((....)))))) | -16.5 kcal/mol | 32 °C
30 | GTACACGAAAGTGGATAC ((((((....)))..))) | -11.8 kcal/mol | 34.5 °C
31 | GATCTCAAAAGAGATC ((((((....)))))) | -29.8 kcal/mol | 48.5 °C
32 | GGATACGAAAGTACATCC ((((((....)))..))) | -17.1 kcal/mol | 34.5 °C
33 | GTTCGAGGAAACTCGGAC ((.((((....)))).)) | -40.9 kcal/mol | 51.3 °C
34 | GGAGTTCGAAAGAAGTCC (((.(((....))).))) | -41.3 kcal/mol | 54.1 °C
35 | GTAATTGGAAACAATTAC (((((((....))))))) | -45.9 kcal/mol | 50.4 °C
36 | GCATCCGGAAACGGACGC ((.((((....)))).)) | -31.2 kcal/mol | 51.3 °C
37 | GGCCTTCGAAAGAATGCC (((.(((....))).))) | -33.1 kcal/mol | 48.3 °C
38 | GCTCCACCGAAAGGTAGC (((..(((....)))))) | -17.2 kcal/mol | 33.9 °C
39 | GGCGTAGGAAACTGTGCC (((..((....))..))) | -27 kcal/mol | 39.4 °C
40 | CGACGGCGGAAACGCTCG (((..(((....)))))) | -15.4 kcal/mol | 38.3 °C
41 | GATCTGCGATCAGATC ((((((....)))))) | -33.9 kcal/mol | 47.1 °C
42 | GCTTCAGAAATGAAGC ((((((....)))))) | -33.7 kcal/mol | 55.7 °C
43 | GTAACCCGAAAGGGCTAC (((.(((....))).))) | -20 kcal/mol | 45.6 °C
44 | GATCGTCCCTACGATC ((((((....)))))) | -43.9 kcal/mol | 55 °C
45 | GGCACCGGAAACGATGCC ((((.((....)).)))) | -43.2 kcal/mol | 52.9 °C
46 | CGCAGGCGGAAACGCGCG (((..(((....)))))) | -23 kcal/mol | 56.2 °C

Row | Sequence | folding enthalpy [1] | Tm [2]
47 | GGCAGTTCGAAAGAAGCC (((..(((....)))))) | -16.3 kcal/mol | 34.5 °C
48 | GATCAGCTTCTGATC ((((((...)))))) | -31.5 kcal/mol | 49.1 °C
49 | GCACAGCGAAAGCTCTGC (((.(((....))).))) | -25.6 kcal/mol | 40.6 °C
50 | CGTCGCCGGAAACGGACG (((..(((....)))))) | -17.8 kcal/mol | 47.1 °C
51 | GCGTTAGGAAACTAGCGC (((.(((....))).))) | -46.9 kcal/mol | 52.4 °C
52 | GATCAGCCGGCTGATC ((((((....)))))) | -48 kcal/mol | 63.4 °C
53 | GCTAGGCGAAAGCGTCGC ((.(.((....)).).)) | -14.3 kcal/mol | 40.3 °C
54 | GCTACCGGAAACGGTGGC ((.((((....)))).)) | -33.8 kcal/mol | 60 °C
55 | GGTACGCGAAAGCGACC (((.(((....)))))) | -14.9 kcal/mol | 54.8 °C
56 | GGCCTTGAAAAAGGCC ((((((....)))))) | -39.9 kcal/mol | 68.4 °C
57 | GATCATAAAATGATC ((((((...)))))) | -30.7 kcal/mol | 48 °C
58 | GTAGAACCGAAAGGTTAC (((..(((....)))))) | -13.3 kcal/mol | 32.5 °C
59 | GCGCCCGAAAGGGAACGC ((((((....)))..))) | -33.4 kcal/mol | 54.7 °C
60 | GGGTTCCGAAAGGAGCCC (((.(((....))).))) | -39.8 kcal/mol | 67.1 °C
61 | GATCCAGCGGTGGATC ((((((....)))))) | -44.3 kcal/mol | 50.8 °C
62 | GCGTCCCACGC ((((...)))) | -25.9 kcal/mol | 56.3 °C
63 | GGGTTCGGAAACGGACCC ((((.((....)).)))) | -46.2 kcal/mol | 59.6 °C
64 | GGGAAAACGAAAGTTCCC (((..(((....)))))) | -27.1 kcal/mol | 43.5 °C
65 | GATCGATCTATCGATC ((((((....)))))) | -42.5 kcal/mol | 56.3 °C
66 | GGGTGACGAAAGTCTCCC (((.(((....))).))) | -36.2 kcal/mol | 60.3 °C
67 | GCACCGCGAAAGCGTGGC ((..(((....)))..)) | -16.5 kcal/mol | 56.1 °C
68 | GCACAAGAAATTGTGC ((((((....)))))) | -36 kcal/mol | 57.3 °C
69 | GTGCATGGAAACATGTAC ((.((((....)))).)) | -31.7 kcal/mol | 48.7 °C
